Paper PMC3133600 (Journal of the American Chemical Society, 2011)
pEC50: −log10 of the molar value. Like-named read-outs stand apart in the source and are kept apart here.

Key:
[1] = test system: HIF-1α levels in MCF7 cells; test: Cellular HIF-1α levels; format: cell-based, human; conditions: 24 hours
[2] = biological target: T1, human JMJD2C(1–420) (Homo sapiens, UniProt Q9H3R0); format: biochemical; conditions: at up to 50 μM, the highest concentration tested
T1 sequence (Q9H3R0 1-420): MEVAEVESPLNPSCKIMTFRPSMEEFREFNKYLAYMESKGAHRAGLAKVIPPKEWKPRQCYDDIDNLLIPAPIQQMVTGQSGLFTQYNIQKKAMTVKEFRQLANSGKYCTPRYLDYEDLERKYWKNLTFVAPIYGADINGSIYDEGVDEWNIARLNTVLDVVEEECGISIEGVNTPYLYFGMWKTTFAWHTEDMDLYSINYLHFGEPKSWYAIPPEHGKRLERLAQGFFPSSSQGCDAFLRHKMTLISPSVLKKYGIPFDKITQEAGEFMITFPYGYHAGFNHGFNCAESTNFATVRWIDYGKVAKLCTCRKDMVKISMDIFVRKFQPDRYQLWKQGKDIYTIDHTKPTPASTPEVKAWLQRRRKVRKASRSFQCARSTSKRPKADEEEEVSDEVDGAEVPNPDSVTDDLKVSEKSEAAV

[3] = biological target: T2, JMJD2A (H3K9me3 and H3K36me3 demethylase) (Homo sapiens, UniProt O75164); test: JMJD2A enzyme inhibition in vitro; format: biochemical; conditions: at up to 50 μM, the highest concentration tested
T2 sequence (O75164 1-1064): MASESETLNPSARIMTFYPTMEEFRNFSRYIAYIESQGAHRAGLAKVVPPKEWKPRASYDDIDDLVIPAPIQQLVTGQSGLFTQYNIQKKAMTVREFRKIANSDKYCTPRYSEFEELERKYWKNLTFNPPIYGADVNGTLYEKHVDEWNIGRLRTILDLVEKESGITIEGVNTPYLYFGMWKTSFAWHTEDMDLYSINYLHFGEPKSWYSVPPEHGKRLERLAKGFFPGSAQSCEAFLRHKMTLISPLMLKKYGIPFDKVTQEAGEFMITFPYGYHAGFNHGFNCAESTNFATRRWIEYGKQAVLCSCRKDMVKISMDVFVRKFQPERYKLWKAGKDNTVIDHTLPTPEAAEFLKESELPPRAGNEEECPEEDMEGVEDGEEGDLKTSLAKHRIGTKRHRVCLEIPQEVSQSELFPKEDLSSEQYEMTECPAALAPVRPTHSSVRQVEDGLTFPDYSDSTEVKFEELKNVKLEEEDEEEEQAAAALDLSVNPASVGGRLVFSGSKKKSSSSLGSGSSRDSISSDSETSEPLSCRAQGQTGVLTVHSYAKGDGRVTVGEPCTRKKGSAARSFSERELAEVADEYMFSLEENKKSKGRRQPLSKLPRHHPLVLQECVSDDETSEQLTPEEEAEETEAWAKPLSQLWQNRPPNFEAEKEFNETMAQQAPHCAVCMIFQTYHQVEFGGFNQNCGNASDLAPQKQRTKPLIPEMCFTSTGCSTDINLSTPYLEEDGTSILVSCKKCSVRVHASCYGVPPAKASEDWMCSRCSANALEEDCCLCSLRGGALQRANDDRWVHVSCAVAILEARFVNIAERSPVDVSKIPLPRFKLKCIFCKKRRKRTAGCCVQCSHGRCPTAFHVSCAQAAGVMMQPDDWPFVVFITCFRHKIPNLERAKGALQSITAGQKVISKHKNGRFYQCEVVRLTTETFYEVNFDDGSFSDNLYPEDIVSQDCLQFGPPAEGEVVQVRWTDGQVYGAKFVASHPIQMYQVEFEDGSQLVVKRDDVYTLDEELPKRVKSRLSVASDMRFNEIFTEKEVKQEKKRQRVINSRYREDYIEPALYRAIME

[4] = biological target: FAD-dependent demethylase, LSD1 (Homo sapiens, UniProt O60341); test: LSD1 enzyme inhibition in vitro; format: biochemical; conditions: at up to 50 μM, the highest concentration tested
[5] = test system: class I or class II HDACs; test: HDAC enzyme inhibition in vitro; format: biochemical; conditions: at up to 50 μM, the highest concentration tested
[6] = test system: JMJD2C-sensitive oesophageal carcinoma cell line KYSE150; test: KYSE150 growth inhibition assay; format: cell-based; conditions: read-out: GI50, KYSE150 cell growth; treatment for 48 hours
[7] = Stability in KYSE150 cell growth media; format: in vitro ADME; conditions: 37 °C, 48 hours, extraction with 3:1 chloroform:isopropanol
[8] = test system: H3K4me3 and H3K9me3 levels in KYSE150 cells; format: cell-based
Method in brief: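 KYSE150 cells were immunostained for H3K4me3 and H3K9me3 in a quantitative image-based assay. Image quantification gave half-maximal effective concentrations for each mark.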

[9] = test system: H3K4me3 and H3K9me3 levels in MCF7 cells; format: cell-based, human
[10] = test system: JMJD2C(1–420)-GFP fusion protein in HeLa cells; test: H3K9me3 immunostaining in HeLa cells ectopically expressing JMJD2C; format: cell-based, human; conditions: 10 μM, 48 hours
Method in brief: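 HeLa cells were transfected with JMJD2C(1–420)-GFP, then treated with DMSO or 10 μM test compound. After 48 h they were immunostained with anti-H3K9me3 antibody and DAPI nuclear stain. H3K9me3 was compared in GFP-transfected cells.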

[11] = test system: histone methylation marks in KYSE150 cells; test: Western blotting of histone methylation marks in KYSE150 cells; format: cell-based; conditions: 48 hours
Method in brief: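 KYSE150 cells received DMSO, DFO 150 μM or DMOG 1 mM as positive controls for Fe²⁺/α-ketoglutarate hydroxylase inhibition, or test compound at 5, 10 or 15 μM, for 48 h. Histone methylation marks were assessed by Western blot, with histone levels based on coomassie stain.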

[12] = test system: C2C12 cells; test: Myotube formation in C2C12 cells; format: cell-based; conditions: C2C12 cells in differentiation media, 6 days
Method in brief: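 C2C12 cells in differentiation media were given DMSO or test compound at 1, 2 or 4 μM. After 6 days they were immunostained with anti-myosin heavy chain antibody plus DAPI. MHC-positive myotubes were scored from the images.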

[13] = test system: UTX-targeted genes Myog and CKm in C2C12 cells; test: RT-PCR of UTX-targeted genes during myogenesis; format: cell-based; conditions: differentiating C2C12 myoblast, 1, 2 and 4 μM, 6 days
Method in brief: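 Differentiating C2C12 myoblasts were given DMSO or test compound (1, 2, 4 μM) in differentiation media. mRNA was collected after 6 days, and RT-PCR measured Myog and Ckm.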

[14] = DFO at 150 μM, DMOG at 1 and 2 mM

inhibition of enzymatic activity of JMJD2C [2] | inhibition of enzymatic activity of JMJD2A [3] | inhibition of enzymatic activity of LSD1 [4] | inhibition of enzymatic activity of HDACs [5] | GI50 [6] [µM] | pEC50 ([8]; read-out: EC50 for H3K4me3) | pEC50 ([8]; read-out: EC50 for H3K9me3) | pEC50 ([9]; read-out: EC50 for H3K4me3) | pEC50 ([9]; read-out: EC50 for H3K9me3) | Structure (SMILES) | cellular HIF-1α levels [1, 14] | recovered unchanged after incubation in cell growth media [7] [%] | increase of the H3K9me3 mark [8] [fold] | increase of the H3K9me3 mark [9] [fold] | cellular HIF-1α levels ([1]; at up to 15 μM, the highest concentration tested) | reduction of H3K9me3 level by JMJD2C(1–420)-GFP [10] | methylation of H3K4, H3K9, H3K27 and H3K36 (Western blotting) ([11]; KYSE150 cells, 5, 10 and 15 μM, concentration-dependent) | cellular levels of H3K79me3 and H4K20me3 ([11]; KYSE150 cells) | concentration sufficient to prevent the formation of MHC-positive myotubes [12] [µM] | expression of UTX-targeted genes Myog and CKm (RT-PCR) [13]
 |  |  |  |  |  |  |  |  | CC(=O)N(O)CCCCCNC(=O)CCC(=O)N(O)CCCCCNC(=O)CCC(=O)N(O)CCCCCN [DFO, desferoxamine] | significantly increased |  |  |  |  |  |  |  |  | 
 |  |  |  |  |  |  |  |  | COC(=O)CNC(=O)C(=O)OC [DMOG] | significantly increased |  |  |  |  |  |  |  |  | 
does not inhibit | does not inhibit | does not inhibit | does not inhibit | ~5.1 | 4.99 | 5.07 | 5.17 | 5.20 | COC(=O)/C=C/C(=O)N(O)CCCCNCc1ccc(COC(=O)Nc2cccc3ccccc23)cc1 [Methylstat, methylstat] |  | 88 | 10.8 | 4.5 | did not affect | reversed | induces hypermethylation | induces increased cellular levels | 2 | loss of expression
